Calls of active or inactive are those of the source. The rule behind the calls is not given here.
How the values were obtained:
[1] = system: Tumour; assay: Decrease in STAT5 phosphorylation at Tyr694 in tumor of CrTac:NCR-Foxn1nu (NCR) nude mouse xenografted with human MOLM13 cells at 150 mg/kg, po after 3 hrs; assay type: functional, organism-based; set-up: dose 150 mg/kg; settings: Neoplasm, MOLM-13
Summary of the method: (§1)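 MOLM13 tumor-bearing mice received a single oral dose of 50, 75 or 150 mg/kg. Tumors were harvested at 3, 6 and 24 h, and lysates were assayed for pSTAT5 and pRb. Unbound plasma levels were measured at the same time points. Results are mean ± SEM, n = 3 per group and n = 6 for vehicle.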

[2] = molecular target: T1, Receptor-type tyrosine-protein kinase FLT3 (Homo sapiens, UniProt P36888); assay: Inhibition of GST-fused human FLT3 cytoplasmic domain (amino acids 564 to 993) using Ulight-JAK1 as substrate after 1 hr by TR-FRET assay
T1 sequence (P36888 whole entry): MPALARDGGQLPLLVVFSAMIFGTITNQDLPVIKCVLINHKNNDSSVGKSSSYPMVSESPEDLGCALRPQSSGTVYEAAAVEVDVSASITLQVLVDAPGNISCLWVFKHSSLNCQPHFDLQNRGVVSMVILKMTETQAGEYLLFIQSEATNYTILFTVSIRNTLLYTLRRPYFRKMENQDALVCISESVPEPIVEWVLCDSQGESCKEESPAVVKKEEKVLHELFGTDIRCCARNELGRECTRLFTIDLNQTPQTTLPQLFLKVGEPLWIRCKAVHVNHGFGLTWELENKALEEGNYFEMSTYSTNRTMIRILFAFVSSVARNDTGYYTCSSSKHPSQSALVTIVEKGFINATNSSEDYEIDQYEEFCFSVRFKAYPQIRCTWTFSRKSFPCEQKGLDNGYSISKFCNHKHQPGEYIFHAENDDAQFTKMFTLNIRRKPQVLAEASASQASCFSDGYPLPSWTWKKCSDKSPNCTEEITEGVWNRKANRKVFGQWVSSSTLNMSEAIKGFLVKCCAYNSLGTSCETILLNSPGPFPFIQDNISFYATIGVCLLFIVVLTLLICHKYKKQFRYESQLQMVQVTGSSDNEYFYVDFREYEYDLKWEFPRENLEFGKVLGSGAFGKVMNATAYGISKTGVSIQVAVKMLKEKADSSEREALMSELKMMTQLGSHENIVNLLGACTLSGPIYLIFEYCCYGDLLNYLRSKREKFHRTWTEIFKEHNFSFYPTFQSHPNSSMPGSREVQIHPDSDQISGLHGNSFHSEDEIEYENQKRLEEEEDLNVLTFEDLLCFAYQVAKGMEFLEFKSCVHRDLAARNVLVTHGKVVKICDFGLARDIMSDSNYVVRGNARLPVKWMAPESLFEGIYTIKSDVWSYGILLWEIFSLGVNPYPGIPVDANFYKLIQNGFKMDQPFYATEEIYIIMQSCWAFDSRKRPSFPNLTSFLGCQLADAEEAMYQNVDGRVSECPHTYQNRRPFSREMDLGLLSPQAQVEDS

[3] = Oral bioavailability in rat; assay type: ADME, organism-based; settings: in vivo
Summary of the method: (§2)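 Intravenous and oral (gavage, solution) PK in rat, dog and cynomolgus monkey. The rat vehicle for both routes was water/acetate/tween at pH 4, 96/3/1 (v/v/v). Dog and monkey iv doses used 40% PG aqueous solution at pH 2, and their oral doses used 20% captisol aqueous solution.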

[4] = Clearance in iv dosed rat; assay type: ADME, organism-based; settings: in vivo; summary of the method: as §2
[5] = system: Tumour; assay: Decrease in Rb phosphorylation at Ser780 in tumor of po dosed CrTac:NCR-Foxn1nu (NCR) nude mouse xenografted with human MOLM13 cells after 24 hrs; assay type: functional, organism-based; settings: Neoplasm, MOLM-13; summary of the method: as §1
[6] = species on record: Homo sapiens; assay: Selectivity ratio of IC50 for CDK1/cyclin B (unknown origin) to IC50 for CDK4/cyclin D1 (unknown origin)
[7] = Drug uptake in CrTac:NCR-Foxn1nu (NCR) nude mouse at 150 mg/kg, po after 3 hrs; assay type: ADME, organism-based; set-up: dose 150 mg/kg, route oral; settings: in vivo, read-out: Drug uptake
Summary of the method: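 Total plasma drug concentration in mouse PK studies, taken 3 h after a 150 mg/kg oral dose.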

[8] = molecular target: Cyclin-dependent kinase 1/cyclin B1 (Homo sapiens, UniProt P06493); assay: Inhibition of CDK1/cyclin B (unknown origin) using histone H1 as substrate after 60 mins by scintillation counting analysis in presence of [r-33P]ATP; assay type: protein-complex assay
[9] = system: Mus musculus; assay: Unbound Cmax in CrTac:NCR-Foxn1nu (NCR) nude mouse xenografted with human MOLM13 cells at 150 mg/kg, po; assay type: ADME, organism-based, MOLM-13; set-up: dose 150 mg/kg, route oral; settings: in vivo
[10] = Antiproliferative activity against Rb-negative human MDA-MB-436 cells assessed as incorporation of [3H]thymidine into DNA after 72 hrs by beta-plate counting analysis; assay type: functional
[11] = molecular target: Receptor-type tyrosine-protein kinase FLT3 (Homo sapiens, UniProt P36888, ITD); assay: Inhibition of FLT3 ITD mutant in human MOLM13 cells assessed as inhibition of STAT5 phosphorylation at Tyr694 after 24 hrs; assay type: cell-based, MOLM-13
[12] = molecular target: Cyclin-dependent kinase 4/cyclin D1 (Homo sapiens, UniProt P11802); assay: Inhibition of CDK4/cyclin D1 (unknown origin) using Rb as substrate after 60 mins by scintillation counting analysis in presence of [r-33P]ATP; assay type: protein-complex assay
[13] = system: COLO 205; assay: Antiproliferative activity against Rb-positive human COLO205 cells assessed as incorporation of [14C]thymidine into DNA after 72 hrs by beta-plate counting analysis
[14] = Total Cmax in rat at 2 mg/kg, po; assay type: ADME, organism-based; set-up: dose 2 mg/kg, route oral; settings: in vivo
[15] = AUC in rat at 2 mg/kg, po; assay type: ADME, organism-based; set-up: dose 2 mg/kg, route oral; settings: plasma
[16] = system: MOLM-13; assay: Antiproliferative activity against human MOLM13 cells harboring FLT3 ITD mutant assessed as incorporation of [3H]thymidine into DNA after 72 hrs by beta-plate counting analysis; assay type: functional, cell-based
[17] = molecular target: Cyclin-dependent kinase 4 (Homo sapiens, UniProt P11802); assay: Inhibition of CDK4 in human MOLM13 cells assessed as inhibition of Rb phosphorylation at Ser780 after 24 hrs; assay type: cell-based, MOLM-13
[18] = molecular target: CYP3A4 (Homo sapiens, UniProt P08684); assay: Inhibition of CYP3A4 (unknown origin) at 3 uM; assay type: ADME
[19] = molecular target: Voltage-gated inwardly rectifying potassium channel KCNH2 (Homo sapiens, UniProt Q12809); assay: Binding affinity to human ERG
[20] = molecular target: Cytochrome P450 3A4 (Homo sapiens, UniProt P08684); assay: Inhibition of CYP3A4 (unknown origin); assay type: ADME
[21] = system: Mus musculus; assay: Toxicity in po dosed CrTac:NCR-Foxn1nu (NCR) nude mouse xenografted with human MOLM13 cells at dose that causing 100% tumor growth inhibition administered qd for 8 days; assay type: organism-based, MOLM-13; settings: in vivo, 192 h
Summary of the method: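 Body weight tracked throughout the 8-day once-daily oral study in NCR nude mice carrying MOLM13 xenografts. Doses were 25, 50, 75 and 150 mg/kg, with a vehicle control.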

Sequence of Cyclin-dependent kinase 4/cyclin D1 (P11802 whole entry): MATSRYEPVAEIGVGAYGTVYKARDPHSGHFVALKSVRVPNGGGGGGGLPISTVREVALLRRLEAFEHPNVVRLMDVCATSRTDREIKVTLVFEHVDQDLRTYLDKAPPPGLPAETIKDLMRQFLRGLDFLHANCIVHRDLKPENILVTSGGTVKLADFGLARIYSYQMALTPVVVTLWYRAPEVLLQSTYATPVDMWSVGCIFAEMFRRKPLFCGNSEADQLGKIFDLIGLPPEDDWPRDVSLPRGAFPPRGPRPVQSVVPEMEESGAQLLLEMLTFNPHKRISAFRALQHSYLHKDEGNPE
Sequence of Cyclin-dependent kinase 4/cyclin D1 (P24385 whole entry, further chain): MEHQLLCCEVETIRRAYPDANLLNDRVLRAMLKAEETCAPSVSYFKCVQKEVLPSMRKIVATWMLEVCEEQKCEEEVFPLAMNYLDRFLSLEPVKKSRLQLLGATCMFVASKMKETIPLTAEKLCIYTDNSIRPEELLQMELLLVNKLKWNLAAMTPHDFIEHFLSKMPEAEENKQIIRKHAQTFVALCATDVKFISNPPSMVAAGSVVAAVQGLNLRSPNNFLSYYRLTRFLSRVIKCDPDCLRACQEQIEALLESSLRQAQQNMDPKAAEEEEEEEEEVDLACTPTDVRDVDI
Sequence of Cyclin-dependent kinase 1/cyclin B1 (P06493 whole entry): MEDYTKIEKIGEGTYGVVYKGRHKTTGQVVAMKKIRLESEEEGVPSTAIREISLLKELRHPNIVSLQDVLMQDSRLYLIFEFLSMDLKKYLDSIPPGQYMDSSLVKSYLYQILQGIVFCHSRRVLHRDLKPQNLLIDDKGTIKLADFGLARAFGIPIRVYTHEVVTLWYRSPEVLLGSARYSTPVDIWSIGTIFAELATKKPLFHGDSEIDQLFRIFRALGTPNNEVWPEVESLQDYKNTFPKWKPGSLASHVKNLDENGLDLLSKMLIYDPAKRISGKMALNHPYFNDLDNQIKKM
Sequence of Cyclin-dependent kinase 1/cyclin B1 (P14635 whole entry, further chain): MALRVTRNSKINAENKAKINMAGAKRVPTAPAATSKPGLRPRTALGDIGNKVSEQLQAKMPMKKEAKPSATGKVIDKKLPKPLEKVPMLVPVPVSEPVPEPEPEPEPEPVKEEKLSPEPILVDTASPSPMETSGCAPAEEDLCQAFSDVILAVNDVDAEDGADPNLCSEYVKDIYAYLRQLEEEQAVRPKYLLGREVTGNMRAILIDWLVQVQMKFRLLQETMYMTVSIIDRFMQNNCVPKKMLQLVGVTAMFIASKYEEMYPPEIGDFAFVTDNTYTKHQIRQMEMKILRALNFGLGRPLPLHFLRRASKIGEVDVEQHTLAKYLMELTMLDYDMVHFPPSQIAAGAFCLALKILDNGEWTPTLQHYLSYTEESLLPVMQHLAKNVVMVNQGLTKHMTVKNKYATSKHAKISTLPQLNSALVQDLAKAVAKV
Sequence of Cyclin-dependent kinase 4 (P11802 whole entry): as the sequence (P11802 whole entry) above
Sequence of Voltage-gated inwardly rectifying potassium channel KCNH2 (Q12809 whole entry): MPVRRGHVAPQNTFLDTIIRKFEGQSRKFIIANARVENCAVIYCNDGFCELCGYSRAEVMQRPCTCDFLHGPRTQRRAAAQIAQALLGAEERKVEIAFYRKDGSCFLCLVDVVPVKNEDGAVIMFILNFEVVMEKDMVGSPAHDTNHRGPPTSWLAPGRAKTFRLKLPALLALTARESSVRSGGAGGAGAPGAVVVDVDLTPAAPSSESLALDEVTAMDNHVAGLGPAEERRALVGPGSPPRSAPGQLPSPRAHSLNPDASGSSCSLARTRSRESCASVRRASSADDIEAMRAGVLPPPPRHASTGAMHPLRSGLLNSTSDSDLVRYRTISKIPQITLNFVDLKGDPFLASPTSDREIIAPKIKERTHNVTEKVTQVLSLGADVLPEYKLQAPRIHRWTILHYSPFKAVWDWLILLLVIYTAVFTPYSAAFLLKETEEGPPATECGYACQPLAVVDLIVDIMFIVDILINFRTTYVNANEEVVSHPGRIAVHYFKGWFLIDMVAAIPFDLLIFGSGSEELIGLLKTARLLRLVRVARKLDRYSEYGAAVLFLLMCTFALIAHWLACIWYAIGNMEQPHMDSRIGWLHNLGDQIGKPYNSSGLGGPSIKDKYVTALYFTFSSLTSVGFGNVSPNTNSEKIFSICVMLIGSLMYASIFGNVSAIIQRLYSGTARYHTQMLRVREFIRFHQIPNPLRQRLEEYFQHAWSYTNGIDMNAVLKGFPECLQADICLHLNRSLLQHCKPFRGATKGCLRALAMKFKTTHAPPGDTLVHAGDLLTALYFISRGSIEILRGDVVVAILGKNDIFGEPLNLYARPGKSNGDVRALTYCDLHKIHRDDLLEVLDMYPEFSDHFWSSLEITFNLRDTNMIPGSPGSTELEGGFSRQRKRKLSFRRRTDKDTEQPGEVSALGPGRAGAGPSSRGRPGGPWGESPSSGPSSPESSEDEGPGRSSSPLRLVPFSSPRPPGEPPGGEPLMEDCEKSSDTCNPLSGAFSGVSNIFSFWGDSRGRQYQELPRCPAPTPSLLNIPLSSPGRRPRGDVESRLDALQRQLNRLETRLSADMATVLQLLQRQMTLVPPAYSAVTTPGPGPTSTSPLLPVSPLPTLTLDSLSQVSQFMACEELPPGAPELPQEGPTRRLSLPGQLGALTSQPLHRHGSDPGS
Sequence of Cytochrome P450 3A4 (P08684 whole entry): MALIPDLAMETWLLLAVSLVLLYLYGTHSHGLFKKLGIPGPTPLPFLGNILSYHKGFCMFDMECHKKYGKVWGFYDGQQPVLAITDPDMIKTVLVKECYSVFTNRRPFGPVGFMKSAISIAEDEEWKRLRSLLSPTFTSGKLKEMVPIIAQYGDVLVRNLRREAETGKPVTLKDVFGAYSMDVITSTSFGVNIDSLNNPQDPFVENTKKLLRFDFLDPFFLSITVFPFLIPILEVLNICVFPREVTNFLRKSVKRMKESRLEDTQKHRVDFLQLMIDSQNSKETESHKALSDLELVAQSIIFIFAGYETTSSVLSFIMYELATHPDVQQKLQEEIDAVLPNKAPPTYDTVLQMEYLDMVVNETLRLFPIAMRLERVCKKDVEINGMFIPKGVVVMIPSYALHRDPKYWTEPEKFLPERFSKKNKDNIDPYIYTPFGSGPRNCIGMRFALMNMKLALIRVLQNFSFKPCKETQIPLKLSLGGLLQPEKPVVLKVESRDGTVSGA
Sequence of CYP3A4 (P08684 whole entry): as above

CN(C)C1CCN(c2ccc(Nc3ncc4c5ccncc5n([C@H]5CC[C@H](C)CC5)c4n3)nn2)CC1
inhibition [1]: inactive
IC50 [2]: 4 nM
bioavailability [3]: 28%
clearance [4]: 10.2 mL/min/kg
inhibition [5]: Dose-dependent effect
Ratio IC50 [6]: > 1000
concentration at 3 h [7]: 850 nM
IC50 [8]: 2200 nM
fCmax [9]: 0.024 µM
IC50 [10]: 2150 nM
IC50 [11]: 52 nM
IC50 [12]: 2 nM
IC50 [13]: 11 nM
Cmax [14]: 130 nM
AUC [15]: 1.57 µM·h
IC50 [16]: 9 nM
IC50 [17]: 23 nM

C[C@@H](O)CN(C)C1CCN(c2ccc(Nc3ncc4c5ccncc5n([C@H]5CC[C@H](C)CC5)c4n3)nn2)CC1
bioavailability [3]: 46%
clearance [4]: 10 mL/min/kg
IC50 [8]: 1540 nM
IC50 [10]: 910 nM
IC50 [13]: 9 nM
Cmax [14]: 280 nM
AUC [15]: 3.24 µM·h
IC50 [16]: 4 nM

Clc1nccc2c3cnc(Nc4ccc(N5CCNCC5)cn4)nc3n(C3CCCC3)c12
IC50 [2]: 5 nM
clearance [4]: 28.3 mL/min/kg
IC50 [8]: 3300 nM
inhibition at 3 µM [18]: < 10%
IC50 [10]: 2100 nM
IC50 [12]: 4 nM
IC50 [13]: 63 nM
IC50 [19]: 2000 nM
IC50 [16]: 9 nM
IC50 [20]: > 10000 nM

CN(C)C1CCN(c2ccc(Nc3ncc4c5ccncc5n([C@H]5CC[C@H](C)CC5)c4n3)nc2F)CC1
Activity [21]: Toxic
IC50 [2]: 0.6 nM
bioavailability [3]: 88%
clearance [4]: 20 mL/min/kg
IC50 [8]: 2680 nM
IC50 [10]: 1470 nM
IC50 [12]: 1 nM
IC50 [13]: 16 nM
IC50 [16]: 13 nM

COc1nc(Nc2ncc3c4ccncc4n([C@H]4CC[C@H](C)CC4)c3n2)ccc1N1CCC(N(C)C)CC1
Activity [21]: Toxic
IC50 [2]: 0.2 nM
bioavailability [3]: 62%
clearance [4]: 9.17 mL/min/kg
IC50 [8]: 790 nM
IC50 [10]: 1120 nM
IC50 [12]: 3 nM
IC50 [13]: 54 nM
IC50 [16]: 2 nM

Reference: ChEMBL document CHEMBL3232894, “Discovery of AMG 925, a FLT3 and CDK4 dual kinase inhibitor with preferential affinity for the activated state of FLT3” (J Med Chem, 2014)
